Data set [1] deals with Serine/threonine-protein kinase PLK3 (Homo sapiens, UniProt Q9H4B4). In words: Inhibition of PLK3 (unknown origin) by FRET-based homogenous assay.
The next data set deals with A549. The experiment in a line: Growth inhibition of human A549 cells after 5 days by SRB assay. In kind it is functional. The note with it: A549, 120 h. Background: In SRB staining, fixed cells bind dye roughly in proportion to their protein.
Data set [2] deals with T1, Dual specificity protein kinase TTK (Homo sapiens, UniProt P33981).
T1 sequence (P33981 whole entry): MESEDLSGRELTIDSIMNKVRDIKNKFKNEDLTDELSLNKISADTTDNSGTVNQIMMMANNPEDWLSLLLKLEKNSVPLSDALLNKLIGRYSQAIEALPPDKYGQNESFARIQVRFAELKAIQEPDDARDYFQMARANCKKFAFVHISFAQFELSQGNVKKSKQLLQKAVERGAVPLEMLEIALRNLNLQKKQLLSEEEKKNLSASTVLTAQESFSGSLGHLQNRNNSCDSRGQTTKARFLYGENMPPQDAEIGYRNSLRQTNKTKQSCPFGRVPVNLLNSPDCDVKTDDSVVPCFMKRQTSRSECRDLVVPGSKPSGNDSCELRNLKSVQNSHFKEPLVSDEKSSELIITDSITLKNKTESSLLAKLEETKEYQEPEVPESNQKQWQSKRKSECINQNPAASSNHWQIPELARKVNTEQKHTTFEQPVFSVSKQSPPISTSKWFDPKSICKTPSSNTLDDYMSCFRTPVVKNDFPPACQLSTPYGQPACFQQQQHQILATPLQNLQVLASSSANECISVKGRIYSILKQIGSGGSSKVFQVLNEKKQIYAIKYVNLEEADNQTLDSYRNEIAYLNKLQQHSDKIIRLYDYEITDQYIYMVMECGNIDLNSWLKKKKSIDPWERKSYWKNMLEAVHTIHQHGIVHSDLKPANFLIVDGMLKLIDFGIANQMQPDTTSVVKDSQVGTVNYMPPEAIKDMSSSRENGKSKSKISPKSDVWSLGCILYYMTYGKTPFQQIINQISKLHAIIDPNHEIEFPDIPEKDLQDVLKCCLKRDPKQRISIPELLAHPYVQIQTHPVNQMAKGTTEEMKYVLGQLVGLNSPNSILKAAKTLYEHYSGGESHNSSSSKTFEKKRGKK
The experiment in a line: Inhibition of TTK in human HCT116 cells assessed as phosphorylation of histone H3 at Ser10 residue after 4 hrs by immunoassay. In kind it is cell-based, HCT-116.

Data set [3] is described as follows: Solubility of the compound at pH 7.4. The note with it: buffer. In kind it is physicochemical.
Data set [4] is described as follows: Growth inhibition of human HCT116 cells after 5 days by SRB assay. In kind it is functional. The settings on record: HCT-116, 120 h.
For data set [5], the target named is Serine/threonine-protein kinase PLK1 (Homo sapiens, UniProt P53350). The experiment in a line: Inhibition of PLK1 (unknown origin) by FRET-based homogenous assay.
Sequence of Serine/threonine-protein kinase PLK1 (P53350 whole entry): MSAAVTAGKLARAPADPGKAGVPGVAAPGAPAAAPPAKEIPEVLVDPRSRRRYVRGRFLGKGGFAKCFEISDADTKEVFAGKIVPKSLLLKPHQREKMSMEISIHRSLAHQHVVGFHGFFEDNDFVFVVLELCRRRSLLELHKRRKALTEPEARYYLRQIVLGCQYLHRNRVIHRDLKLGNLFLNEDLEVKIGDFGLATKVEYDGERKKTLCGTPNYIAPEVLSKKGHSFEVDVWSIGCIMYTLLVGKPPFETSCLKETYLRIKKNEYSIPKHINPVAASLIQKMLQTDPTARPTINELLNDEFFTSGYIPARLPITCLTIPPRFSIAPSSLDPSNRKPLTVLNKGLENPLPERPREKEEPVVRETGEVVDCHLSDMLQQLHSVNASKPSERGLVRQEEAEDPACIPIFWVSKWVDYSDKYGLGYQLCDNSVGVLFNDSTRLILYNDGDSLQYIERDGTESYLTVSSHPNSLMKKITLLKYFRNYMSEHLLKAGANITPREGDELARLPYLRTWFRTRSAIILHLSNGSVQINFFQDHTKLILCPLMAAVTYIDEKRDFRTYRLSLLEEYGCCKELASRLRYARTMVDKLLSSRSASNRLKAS
The next data set deals with Aurora kinase B (Homo sapiens, UniProt Q96GD4). The experiment in a line: Inhibition of Aurora B (unknown origin) by FRET-based homogenous assay.
Sequence of Aurora kinase B (Q96GD4 whole entry): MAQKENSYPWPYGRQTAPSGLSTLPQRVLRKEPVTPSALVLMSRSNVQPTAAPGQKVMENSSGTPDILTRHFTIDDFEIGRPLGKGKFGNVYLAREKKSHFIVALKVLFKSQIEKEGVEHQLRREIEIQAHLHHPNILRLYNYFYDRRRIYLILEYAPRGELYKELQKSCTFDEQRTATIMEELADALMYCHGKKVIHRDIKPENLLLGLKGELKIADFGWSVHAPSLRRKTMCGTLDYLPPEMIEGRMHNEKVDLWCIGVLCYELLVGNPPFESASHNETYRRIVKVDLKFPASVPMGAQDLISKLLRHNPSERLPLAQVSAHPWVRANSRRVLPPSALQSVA
In a further data set the target is Cytochrome P450 3A4 (Homo sapiens, UniProt P08684). In words: Inhibition of CYP3A4 in supersomes (unknown origin) using Dibenzylfluorescein as substrate after 10 mins. In kind it is ADME.
Sequence of Cytochrome P450 3A4 (P08684 whole entry): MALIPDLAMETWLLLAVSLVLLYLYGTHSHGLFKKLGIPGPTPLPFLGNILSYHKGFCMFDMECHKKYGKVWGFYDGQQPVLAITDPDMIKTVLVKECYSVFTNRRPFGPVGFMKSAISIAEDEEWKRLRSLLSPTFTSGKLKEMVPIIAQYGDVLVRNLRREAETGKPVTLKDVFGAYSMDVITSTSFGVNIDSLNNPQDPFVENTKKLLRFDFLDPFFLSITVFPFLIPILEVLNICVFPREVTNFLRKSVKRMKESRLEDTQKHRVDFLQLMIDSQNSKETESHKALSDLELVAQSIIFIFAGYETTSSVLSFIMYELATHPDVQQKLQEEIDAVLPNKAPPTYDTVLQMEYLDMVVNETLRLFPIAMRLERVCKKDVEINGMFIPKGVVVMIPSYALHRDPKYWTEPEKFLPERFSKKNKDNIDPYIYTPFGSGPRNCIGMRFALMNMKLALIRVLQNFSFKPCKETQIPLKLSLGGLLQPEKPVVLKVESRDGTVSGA
In another data set the test system is MDA-MB-468. The experiment in a line: Growth inhibition of human MDA-MB-468 cells after 5 days by SRB assay. In kind it is functional. The note with it: MDA-MB-468, 120 h.
Data set [6] in a line: Cell cycle arrest in human HCT116 cells assessed as accumulation at sub-G1 phase at 1 uM after 2 days by flow cytometry. The note with it: HCT-116. In kind it is functional, cell-based. (In general: Flow cytometry measures light scatter and fluorescence of single cells or particles in a stream.)
For data set [7], the target named is Serine/threonine-protein kinase PLK2 (Homo sapiens, UniProt Q9NYY3). The experiment in a line: Inhibition of PLK2 (unknown origin) by FRET-based homogenous assay.
Sequence of Serine/threonine-protein kinase PLK2 (Q9NYY3 whole entry): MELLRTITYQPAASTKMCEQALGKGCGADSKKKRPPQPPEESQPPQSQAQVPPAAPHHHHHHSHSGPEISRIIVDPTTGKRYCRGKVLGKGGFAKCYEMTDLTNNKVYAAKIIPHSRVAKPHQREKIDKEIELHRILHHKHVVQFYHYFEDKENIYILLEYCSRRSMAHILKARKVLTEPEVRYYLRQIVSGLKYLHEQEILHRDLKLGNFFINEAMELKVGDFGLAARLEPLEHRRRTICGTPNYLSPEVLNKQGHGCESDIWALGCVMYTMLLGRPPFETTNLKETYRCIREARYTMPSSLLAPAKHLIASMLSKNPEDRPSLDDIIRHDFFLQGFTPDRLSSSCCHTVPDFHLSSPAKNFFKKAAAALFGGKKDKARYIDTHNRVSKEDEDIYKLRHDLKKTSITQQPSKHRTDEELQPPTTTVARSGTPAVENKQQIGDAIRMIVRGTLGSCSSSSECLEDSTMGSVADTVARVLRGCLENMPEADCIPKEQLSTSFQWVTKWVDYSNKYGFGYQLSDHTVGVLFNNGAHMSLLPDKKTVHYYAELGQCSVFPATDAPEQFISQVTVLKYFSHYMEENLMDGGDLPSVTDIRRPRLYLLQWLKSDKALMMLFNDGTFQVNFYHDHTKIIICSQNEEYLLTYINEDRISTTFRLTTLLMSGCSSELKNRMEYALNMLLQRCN
Data set [8] addresses T2, Serine/threonine-protein kinase PLK4 (Homo sapiens, UniProt O00444).
T2 sequence (O00444 whole entry): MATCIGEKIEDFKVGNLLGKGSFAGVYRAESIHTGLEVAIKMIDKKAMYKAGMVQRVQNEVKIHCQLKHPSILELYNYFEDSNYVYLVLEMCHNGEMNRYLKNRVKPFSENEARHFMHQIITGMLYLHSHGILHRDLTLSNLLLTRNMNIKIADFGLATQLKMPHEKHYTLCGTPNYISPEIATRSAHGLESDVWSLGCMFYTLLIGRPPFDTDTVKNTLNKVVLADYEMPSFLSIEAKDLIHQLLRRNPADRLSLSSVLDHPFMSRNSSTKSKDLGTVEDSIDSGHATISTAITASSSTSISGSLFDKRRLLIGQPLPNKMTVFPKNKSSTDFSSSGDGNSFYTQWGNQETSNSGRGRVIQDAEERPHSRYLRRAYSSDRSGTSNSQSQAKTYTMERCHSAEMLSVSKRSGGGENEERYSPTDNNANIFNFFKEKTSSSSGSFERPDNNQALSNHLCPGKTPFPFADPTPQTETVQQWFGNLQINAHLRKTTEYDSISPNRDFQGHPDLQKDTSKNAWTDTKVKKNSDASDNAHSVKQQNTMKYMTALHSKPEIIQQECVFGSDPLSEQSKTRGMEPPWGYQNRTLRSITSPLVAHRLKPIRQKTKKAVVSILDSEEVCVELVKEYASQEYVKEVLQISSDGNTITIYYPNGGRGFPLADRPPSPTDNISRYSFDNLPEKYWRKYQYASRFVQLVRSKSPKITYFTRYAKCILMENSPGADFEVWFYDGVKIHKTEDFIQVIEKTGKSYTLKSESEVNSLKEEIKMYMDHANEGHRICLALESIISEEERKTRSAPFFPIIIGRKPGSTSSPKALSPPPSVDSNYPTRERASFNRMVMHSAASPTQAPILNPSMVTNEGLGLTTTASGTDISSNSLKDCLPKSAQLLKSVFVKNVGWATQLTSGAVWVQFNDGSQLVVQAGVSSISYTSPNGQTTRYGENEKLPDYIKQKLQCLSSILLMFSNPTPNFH
The experiment in a line: Inhibition of GST-tagged human PLK4 (1-391 residues) phosphorylation by ELISA. (In general: ELISA stands for enzyme-linked immunosorbent assay.)

Data set [9] is described as follows: AUC in SCID mouse at 25 mg/kg, ip. In kind it is ADME, organism-based. Further details: dose 25 mg/kg, route intraperitoneal. The settings on record: plasma. An outline of the steps:
(§1)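 Mice were dosed at 25 mg/kg by the IP or the PO route. Drug levels were measured in plasma, and Cmax (µg/mL) and AUC (µg h/mL) were derived for each route.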

A short description of data set [10]: Cmax in SCID mouse at 25 mg/kg, ip. In kind it is ADME, organism-based. Also on record: dose 25 mg/kg, route intraperitoneal. The settings on record: in vivo. An outline of the steps: as §1
In data set [11] the test system is Mus musculus. In words: Toxicity in SCID mouse assessed as mortality at 25 mg/kg, ip bid for 18 days. In kind it is organism-based. Further details: dose 25 mg/kg, route intraperitoneal. The note with it: in vivo, 432 h.
Data set [12] in a line: Antitumor activity against human HCT116 cells xenografted in SCID mouse assessed as tumor growth inhibition at 12.5 mg/kg, ip qd for 18 days. In kind it is functional. The note with it: HCT-116, ip, 432 h, route intraperitoneal, read-out: TGI. An outline of the steps:
(§2)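 Mice bore HCT116 tumour xenografts. Arms were dosed IP at 12.5 or 25 mg/kg QD, or at 12.5 mg/kg BID. The reference arm received 5-fluorouracil IP at 15 mg/kg daily. Tumour volume was compared with a negative control group to give percent tumour growth inhibition. Body weight was monitored in all arms.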

Data set [13] relates to Mus musculus. In words: Toxicity in SCID mouse assessed as body weight loss at 15 mg/kg, ip qd for 5 days. In kind it is organism-based. The note with it: in vivo, 120 h. Also on record: dose 15 mg/kg, route intraperitoneal. An outline of the steps:
as §2

Each structure is given as a SMILES string. ≈ marks a conversion by molar mass, not a printed value. Calls of active or inactive are those of the source. No cut-off for these calls is given here.

Sequence of Serine/threonine-protein kinase PLK3 (Q9H4B4 whole entry): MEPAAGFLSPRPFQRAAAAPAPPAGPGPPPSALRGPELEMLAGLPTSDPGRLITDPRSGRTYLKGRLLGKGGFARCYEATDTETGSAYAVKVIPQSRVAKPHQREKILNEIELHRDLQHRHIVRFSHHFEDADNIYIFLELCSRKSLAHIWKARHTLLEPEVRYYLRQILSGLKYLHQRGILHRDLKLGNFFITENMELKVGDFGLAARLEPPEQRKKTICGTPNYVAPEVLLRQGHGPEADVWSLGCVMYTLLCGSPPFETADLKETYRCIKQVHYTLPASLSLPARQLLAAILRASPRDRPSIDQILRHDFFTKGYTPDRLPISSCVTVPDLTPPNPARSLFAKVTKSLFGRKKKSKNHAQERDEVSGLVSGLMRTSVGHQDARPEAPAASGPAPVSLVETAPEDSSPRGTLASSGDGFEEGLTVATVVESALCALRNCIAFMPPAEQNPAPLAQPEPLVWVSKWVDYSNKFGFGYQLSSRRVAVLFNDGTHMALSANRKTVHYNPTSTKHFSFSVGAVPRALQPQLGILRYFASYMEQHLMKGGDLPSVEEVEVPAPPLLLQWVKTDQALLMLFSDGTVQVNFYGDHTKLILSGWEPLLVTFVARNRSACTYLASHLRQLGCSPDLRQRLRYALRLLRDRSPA

Turning to `NS(=O)(=O)c1cccc(-c2n[nH]c3ccc(NC(=O)C(c4ccsc4)N4CCCC4)cc23)c1` (racemic), the 50% inhibitory concentration (IC50) (in general, the concentration that inhibits the measured activity by half) is over 50000 nM in [1]; over 50000 nM in data set [5]; 720 nM against Aurora kinase B; over 1000 nM against Cytochrome P450 3A4; 10000 nM in data set [7]; 89 nM in data set [8]. For the same compound, the concentration for 50% growth inhibition (GI50) (commonly the concentration that inhibits growth by half) with A549 worked out at 90 nM; in [4], 70 nM; with MDA-MB-468, 90 nM. The EC50 – broadly, the concentration needed to bring the measured effect to its halfway point – in data set [2] was determined as 420 nM. Besides, the solubility (usually the dissolved amount per volume that the medium holds) in data set [3] worked out at 9 µg/mL (≈ 18.7 µM). Besides, the outcome in [6] was Active.

For `CCc1ccccc1C(C(=O)Nc1ccc2[nH]nc(-c3cccc(S(N)(=O)=O)c3)c2c1)N(C)C` (racemic), the figures for the concentration for 50% growth inhibition (GI50) (in the data set with A549; in [4]; in the data set on MDA-MB-468) were 160 nM, 100 nM and 660 nM, respectively. In data set [2], the concentration for a half-maximal effect (EC50) amounted to 520 nM. The concentration in solution in [3] (solubility) was 1.4 µg/mL (≈ 2.93 µM). Further, the concentration for half-maximal inhibition (IC50) was over 50000 nM in data set [5], 480 nM against Aurora kinase B, 2900 nM at Cytochrome P450 3A4 and 83 nM in [8]. Besides, the AUC (usually concentration integrated over time) in [9] turned out to be 3000 ng·h/mL. In data set [10], the Cmax (as a rule, the highest concentration seen after dosing) was 4800 ng/mL. Further, the values for the Activity entry in the data set with Mus musculus [11] and in the data set with Mus musculus [13] were “Toxic” and “Non-toxic”, respectively. In addition, the inhibition in vivo at 12.5 mg/kg in data set [12] was 10%. Also, the result in data set [6] was Active.

Source of the values: ChEMBL document CHEMBL3352261, “Discovery of inhibitors of the mitotic kinase TTK based on N-(3-(3-sulfamoylphenyl)-1H-indazol-5-yl)-acetamides and carboxamides” (Bioorg Med Chem, 2014).
